NPY-Y1 antag: blocks the human neuropeptide Y Y1 receptor; 200,000 compounds, 1% hits; AID 1040; P25929; inhibition, % at 3.6 µM; HEK293-CNG Y1 cells, membrane potential fluorescence; NPY at EC95, then isoproterenol;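 active means inhibition above the campaign mean inhibition of all tested compounds plus 3 SD, cut at about 20% in these data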;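 further: 0% = DMSO wells given NPY plus isoproterenol and 100% = isoproterenol alone without NPY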
Target sequence (P25929 whole entry, looked up): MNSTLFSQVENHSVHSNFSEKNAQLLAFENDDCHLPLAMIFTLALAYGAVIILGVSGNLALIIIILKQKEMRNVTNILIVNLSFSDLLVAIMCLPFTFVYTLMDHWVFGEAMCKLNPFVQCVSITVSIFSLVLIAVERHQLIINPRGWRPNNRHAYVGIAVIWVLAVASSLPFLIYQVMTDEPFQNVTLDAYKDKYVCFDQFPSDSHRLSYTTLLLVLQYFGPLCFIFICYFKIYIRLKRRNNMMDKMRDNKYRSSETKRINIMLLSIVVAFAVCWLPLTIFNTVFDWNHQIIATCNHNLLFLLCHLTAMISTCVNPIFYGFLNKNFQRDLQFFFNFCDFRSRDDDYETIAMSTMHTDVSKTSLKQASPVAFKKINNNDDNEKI
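Material: HEK293 cells co-expressing NPY Y1 receptor and cyclic-nucleotide gated channel. Timing: compound incubation 1 h at room temperature, readout 45 min post-stimulation. Signal: fluorescence, membrane potential probe.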
NPY-Y2 PAM-ag: potentiates or activates human NPY-Y2 receptor | P49146 | cells expressing NPY-Y2, potentiator/agonist read-out | activation, % at 3.6 µM | 220,000 compounds, 0.45% hits | AID 1359; in the data active means activation above about 27%;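 further: cells stimulated with NPY near EC25 plus isoproterenol at EC100; 0% = vehicle plus submaximal agonist and 100% = vehicle plus saturating agonist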
Target sequence (P49146 whole entry, looked up): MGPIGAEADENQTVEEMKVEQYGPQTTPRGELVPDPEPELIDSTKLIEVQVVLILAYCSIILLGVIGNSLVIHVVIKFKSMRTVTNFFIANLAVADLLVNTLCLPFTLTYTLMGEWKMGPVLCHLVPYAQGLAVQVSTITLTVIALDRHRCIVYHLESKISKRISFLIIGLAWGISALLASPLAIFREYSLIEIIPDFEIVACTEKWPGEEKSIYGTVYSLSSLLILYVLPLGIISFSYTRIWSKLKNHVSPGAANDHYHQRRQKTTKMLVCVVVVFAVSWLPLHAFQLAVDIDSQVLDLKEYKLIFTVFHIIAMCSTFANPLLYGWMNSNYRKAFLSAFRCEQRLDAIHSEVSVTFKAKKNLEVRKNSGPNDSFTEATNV
NPY-Y1 PAM-ag: human NPY-Y1 potentiation or agonism, primary screen; NPY-Y1 expressing cells, potentiator/agonist activation; P25929; 220,000 compounds, 0.37% hits; activation, % at 3.6 µM; in the data active means activation above about 33%, passing the limit was not always enough;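 further: cells stimulated with NPY at EC10 then isoproterenol at EC100; 0% = low agonist plus stimulus and 100% = saturating agonist plus stimulus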
NPY Y2 blocker: NPY-Y2 (human) receptor antagonism; 140,000 compounds, 0.99% hits; NPY-Y2 expressing cells, antagonist mode; inhibition, % at 2.7 µM; AID 793; P49146; in the data active means inhibition above about 17%;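 further: 0% = vehicle with agonist challenge and 100% = reference antagonist with challenge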
NPY-Y1 confirm: human NPY-Y1 potentiation or agonism, confirmation. shares compounds with NPY-Y1 PAM-ag. cell-based NPY-Y1 potentiator/agonist assay. activation, % at 3.6 µM. 280 compounds, 20% hits. AID 1546; in the data active means activation above about 45%;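 further: cells challenged with NPY at its EC10 plus isoproterenol stimulus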
NPY-Y2 counter: NPY-Y2 potentiation or agonism as NPY-Y1 counter-screen | shares compounds with NPY-Y1 PAM-ag | HEK293-CNG cells, membrane-potential fluorescence (FLIPR), 1536-well | activation, % at 3.6 µM | 280 compounds, 20% hits | AID 1649; in the data active means activation above about 33%
NPY-Y1 agonist: counter-screen for NPY-Y1 potentiators: agonists of human NPY-Y1 | activation, % at 3.6 µM | AID 1697 | shares compounds with NPY-Y1 PAM-ag | HEK293 Y1-CNGC, membrane potential fluorescence, agonist mode | 280 compounds, 50% hits;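 active means percent activation above the mean of DMSO-only control wells plus 3 SD of those wells, cut at about 18% in these data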;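 further: cells challenged with isoproterenol plus Ro 20-1724 with no NPY in test wells; Y1 agonism lowers isoproterenol-driven cAMP and reduces probe fluorescence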
NPY-Y2 ag: counter-screen for NPY-Y1 potentiators or agonists: agonists of NPY-Y2 | shares compounds with NPY-Y1 PAM-ag | HEK293 Y2-CNGC, membrane potential fluorescence, agonist mode | activation, % at 3.6 µM | 280 compounds, 67% hits | AID 1698;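 active means activation above the solvent-only control wells' mean plus 3 SD, cut at about 11% in these data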;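 further: 0% = DMSO with isoproterenol and 100% = 40 nM NPY maximal response; agonism lowers cAMP so well fluorescence drops in active wells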
CNGC counter: blocks cyclic nucleotide gated channel in NPY-Y1 counter-screen; shares compounds with NPY-Y1 PAM-ag; HEK293-CNG parental, isoproterenol cAMP, membrane potential fluorescence; inhibition, % at 3.6 µM; 280 compounds, 42% hits;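 active means inhibition above the mean of stimulated solvent-only control wells plus 3 SD, cut at about 22% in these data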;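 further: 0% = isoproterenol-stimulated DMSO wells and 100% = unstimulated DMSO wells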
An asterisk follows results filed as active. An excerpt weighted towards active compounds, which were near 1.9% of everything screened.

How did CC(=O)Nc1ccc2c(c1)CN(c1cc(C)ccc1C)CO2 do in these assays?
NPY-Y1 antag: 4; NPY-Y2 PAM-ag: 8; NPY-Y1 PAM-ag: 11; NPY Y2 blocker: 2

Results for Cc1cccc(-n2ccnc2CN2CCC(CO)(Cc3ccccc3)CC2)c1 ?
NPY-Y2 PAM-ag: -15; NPY-Y1 PAM-ag: -7

What do the screens show for `COc1ccc(-n2cnnc2SCC(=O)NC2CCCc3ccccc32)cc1` (stereo not given)?
NPY-Y1 antag: 3; NPY-Y2 PAM-ag: 16; NPY-Y1 PAM-ag: -5; NPY Y2 blocker: 2

What do the screens show for `COc1cc(/C=C2\SC(=S)N(N3CCOCC3)C2=O)ccc1O`?
NPY-Y2 PAM-ag: -4; NPY-Y1 PAM-ag: 48*; NPY-Y1 confirm: 18; NPY-Y2 counter: 10; NPY-Y1 agonist: 13; NPY-Y2 ag: 10.0*; CNGC counter: 10

Results for COc1cc2c(cc1NC(=O)C(C)OC(=O)C1CC(=O)N(Cc3ccco3)C1)oc1ccccc12 (stereo not given) ?
NPY-Y1 antag: -10; NPY-Y2 PAM-ag: 6; NPY-Y1 PAM-ag: 124*; NPY Y2 blocker: -3; NPY-Y1 confirm: 6; NPY-Y2 counter: 8; NPY-Y1 agonist: 12; NPY-Y2 ag: 16*; CNGC counter: 15

What do the screens show for `CCOc1ccc(NC(=O)C2C3CCC4C(CCC32)C4(Cl)Cl)cc1` (stereo not given)?
NPY-Y1 antag: 7; NPY-Y2 PAM-ag: 8; NPY-Y1 PAM-ag: 0

What do the screens show for `COc1cc(/C=C2\SC(=S)N(N3CCOCC3)C2=O)cc(OC)c1OC`?
NPY-Y1 antag: 4; NPY-Y2 PAM-ag: -6; NPY-Y1 PAM-ag: 9; NPY Y2 blocker: 2

How did Cc1ccc(Cn2nnc3c(=O)n(CC(=O)OCc4ccccc4)cnc32)cc1 do in these assays?
NPY-Y1 antag: -8; NPY-Y2 PAM-ag: 28; NPY-Y1 PAM-ag: 49*; NPY Y2 blocker: 5; NPY-Y1 confirm: 14; NPY-Y2 counter: 6; NPY-Y1 agonist: 18*; NPY-Y2 ag: 11*; CNGC counter: 30*

How did Cc1ccc(CNC(=O)CCC2CCCN(Cc3c(C)nn(C(C)C)c3C)C2)o1 (stereo not given) do in these assays?
NPY-Y1 antag: 5; NPY-Y2 PAM-ag: -5; NPY-Y1 PAM-ag: 4

Results for COc1ccc(Oc2c(Cl)cnn(-c3ccc(Cl)c(Cl)c3)c2=O)cc1 ?
NPY-Y1 antag: -5; NPY-Y2 PAM-ag: 20; NPY-Y1 PAM-ag: 82*; NPY Y2 blocker: -1; NPY-Y1 confirm: 78*; NPY-Y2 counter: 49*; NPY-Y1 agonist: 61*; NPY-Y2 ag: 43*; CNGC counter: 65*

Results for COCCN=c1scc(-c2cccs2)n1/N=C/c1ccc(O)c(O)c1O ?
NPY-Y1 antag: -3; NPY-Y2 PAM-ag: 32; NPY-Y1 PAM-ag: 54*; NPY Y2 blocker: 0; NPY-Y1 confirm: 32; NPY-Y2 counter: 20; NPY-Y1 agonist: 29*; NPY-Y2 ag: 9; CNGC counter: 20

How did COc1cccc(NC(=O)C(Sc2nnc(-c3ccncc3)n2-c2ccc(Cl)cc2)c2ccccc2)c1 (stereo not given) do in these assays?
NPY-Y1 antag: -6; NPY-Y2 PAM-ag: 23; NPY-Y1 PAM-ag: 52*; NPY Y2 blocker: 2; NPY-Y1 confirm: 60*; NPY-Y2 counter: 54*; NPY-Y1 agonist: 63*; NPY-Y2 ag: 40*; CNGC counter: 60*

How did Cc1c(/C=N/Nc2nc3ccccc3[nH]2)c2ccccc2n1C do in these assays?
NPY-Y2 PAM-ag: 37; NPY-Y1 PAM-ag: 56*; NPY-Y1 confirm: 47*; NPY-Y2 counter: 41*; NPY-Y1 agonist: 35*; NPY-Y2 ag: 43*; CNGC counter: 34*

What do the screens show for `O=C(Nc1ccc(F)cc1)C1C2CCC3C(CCC21)C3(Cl)Cl` (stereo not given)?
NPY-Y2 PAM-ag: 8; NPY-Y1 PAM-ag: 52*; NPY-Y1 confirm: 17; NPY-Y2 counter: 10; NPY-Y1 agonist: 0; NPY-Y2 ag: -1; CNGC counter: 20

Results for COCCCNCC(O)COc1ccccc1F (stereo not given) ?
NPY-Y1 antag: -1; NPY-Y2 PAM-ag: 26; NPY-Y1 PAM-ag: 49*; NPY-Y1 confirm: 30; NPY-Y2 counter: 25; NPY-Y1 agonist: 31*; NPY-Y2 ag: 27*; CNGC counter: 4

What do the screens show for `OCCNCCOc1ccccc1F`?
NPY-Y1 antag: 6; NPY-Y2 PAM-ag: -4; NPY-Y1 PAM-ag: -24; NPY Y2 blocker: 3

Results for Cn1cc([N+](=O)[O-])c(C(=O)Nc2ccc(C3CCCCC3)cc2)n1 ?
NPY-Y1 antag: -10; NPY-Y2 PAM-ag: 22; NPY-Y1 PAM-ag: 37*; NPY-Y1 confirm: 36; NPY-Y2 counter: 19; NPY-Y1 agonist: 19*; NPY-Y2 ag: 17*; CNGC counter: 15

Results for COc1ccc(Oc2c(Cl)cnn(-c3ccc(C)cc3)c2=O)cc1 ?
NPY-Y1 antag: -8; NPY-Y2 PAM-ag: 13; NPY-Y1 PAM-ag: 27; NPY Y2 blocker: 2

What do the screens show for `COc1ccc(C)cc1NC(=O)C1CC(=O)N(Cc2ccco2)C1` (stereo not given)?
NPY-Y1 antag: 1; NPY-Y2 PAM-ag: 13; NPY-Y1 PAM-ag: -11; NPY Y2 blocker: 2

Results for CN1CCN(c2ccccc2NC(=O)c2ccc(N3CCCC3)c([N+](=O)[O-])c2)CC1 ?
NPY-Y1 antag: 11; NPY-Y2 PAM-ag: 9; NPY-Y1 PAM-ag: 2

Results for Cc1c(Cl)ccc2c1NC(=O)[C@]21[C@@H]2C(=O)N(Cc3ccccc3)C(=O)[C@@H]2[C@@H]2CCCN21 ?
NPY-Y1 antag: -2; NPY-Y2 PAM-ag: 8; NPY-Y1 PAM-ag: 32*; NPY Y2 blocker: -3; NPY-Y1 confirm: 22; NPY-Y2 counter: 14; NPY-Y1 agonist: 15; NPY-Y2 ag: 11*; CNGC counter: 16

Results for CCS(=O)(=O)c1ccc(C(=O)Nc2ccccc2OC)c(Cl)c1Cl ?
NPY-Y1 antag: -2; NPY-Y2 PAM-ag: 5; NPY-Y1 PAM-ag: 3

How did CCCCOc1ccc2c(c1)C(=O)c1cc(O)ccc1-2 do in these assays?
NPY-Y1 antag: -4; NPY-Y2 PAM-ag: 23; NPY-Y1 PAM-ag: 38*; NPY-Y1 confirm: 49*; NPY-Y2 counter: 41*; NPY-Y1 agonist: 40*; NPY-Y2 ag: 39*; CNGC counter: 33*

What do the screens show for `COc1cccc(-n2c(SCC(N)=O)nnc2-c2ccncc2)c1`?
NPY-Y1 antag: -1; NPY-Y2 PAM-ag: 9; NPY-Y1 PAM-ag: 4; NPY Y2 blocker: 0

Bioassay records as filed in PubChem.
